Activity calls are given as the source filed them. The calls are words filed in the database; no cut-off is given here.
What was measured:
Homo sapiens = species: Homo sapiens; test: Selectivity index, ratio of IC50 for inhibition of recombinant human full length C-terminal FLAG/His-tagged HDAC1 expressed in Sf9 insect cells to IC50 for inhibition recombinant human HDAC8
Procedure, shortened: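 HDAC1 and HDAC6 IC50 values from the ZMAL fluorogenic assay: 37 °C for 90 min, then trypsin/TSA development, read at ex 390/em 460 nm. HDAC8 IC50 from the kit enzyme (0.45 U/reaction), 0.5% DMSO, 15 min preincubation with compound, 50 μM Fluor de Lys substrate, 1 h at 30 °C. HDAC8 reaction quenched with TSA (2 μM) in developer, 1 h, read at ex 370/em 450 nm, IC50 by nonlinear regression. Ratio of IC50s.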

[1] = Cytotoxicity against mouse NIH3T3 cells assessed as inhibition of cell growth by neutral red uptake assay
U-937 = test: Antiproliferation activity against human U-937 cells assessed as reduction in cell viability at 5 to 50 uM measured after 48 hrs by CCK-8 assay; type: functional, cell-based; details: dose 5-50 µM
Procedure, shortened: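 U937 cells were exposed in triplicate to 1, 5, 10 and 50 µM for 24 and 48 h. CCK-8 (WST-8) reagent was then added, with 3 h further incubation at 37 °C, and absorbance was read at 450 nm to give viability.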

HCT-116 = test: Antiproliferation activity against human HCT-116 cells assessed as reduction in cell viability at 5 to 50 uM measured after 48 hrs by MTT assay; type: functional, cell-based; details: dose 5-50 µM
Procedure, shortened: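 HCT116 cells in DMEM with 10% heat-inactivated FBS were seeded at 3×10^4 cells/well and treated in triplicate at 1, 5, 10 and 50 µM for 24 and 48 h. MTT at 0.5 mg/mL was added for 3 h, formazan was dissolved in DMSO, and absorbance was read at 570 nm.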

[2] = biological target: T1, Polyamine deacetylase HDAC10 (Homo sapiens, UniProt Q969S8); test: Inhibition of recombinant human N-terminal FLAG tagged HDAC10 expressed in baculovirus infected Sf9 insect cells using fluorogenic substrate measured after 30 mins by fluorescence plate reader analysis
T1 sequence (Q969S8 whole entry): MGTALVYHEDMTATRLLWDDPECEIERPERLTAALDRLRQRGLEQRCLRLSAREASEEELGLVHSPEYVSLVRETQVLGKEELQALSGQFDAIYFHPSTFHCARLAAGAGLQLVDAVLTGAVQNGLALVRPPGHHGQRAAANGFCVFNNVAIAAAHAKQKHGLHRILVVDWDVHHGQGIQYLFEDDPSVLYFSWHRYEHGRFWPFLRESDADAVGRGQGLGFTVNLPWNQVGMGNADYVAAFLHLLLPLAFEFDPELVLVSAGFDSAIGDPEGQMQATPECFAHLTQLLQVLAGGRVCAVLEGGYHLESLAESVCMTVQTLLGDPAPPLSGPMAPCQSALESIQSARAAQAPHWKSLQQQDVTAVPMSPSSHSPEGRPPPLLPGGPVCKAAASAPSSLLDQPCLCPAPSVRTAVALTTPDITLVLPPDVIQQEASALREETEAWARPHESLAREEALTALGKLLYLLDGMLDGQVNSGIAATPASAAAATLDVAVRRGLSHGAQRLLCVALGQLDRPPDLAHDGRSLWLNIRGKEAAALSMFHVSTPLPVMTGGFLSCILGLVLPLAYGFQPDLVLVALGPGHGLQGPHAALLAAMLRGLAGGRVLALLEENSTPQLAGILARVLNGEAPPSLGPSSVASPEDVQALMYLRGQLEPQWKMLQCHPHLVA

[3] = biological target: T2, Protein deacetylase HDAC6 (Homo sapiens, UniProt Q9UBN7); test: Inhibition of recombinant human full length N-terminal GST-tagged HDAC6 expressed in Sf9 cells using ZMAL (Z-(Ac)Lys-AMC as substrate measured after 90 mins by fluorescence plate reader analysis
T2 sequence (Q9UBN7 whole entry): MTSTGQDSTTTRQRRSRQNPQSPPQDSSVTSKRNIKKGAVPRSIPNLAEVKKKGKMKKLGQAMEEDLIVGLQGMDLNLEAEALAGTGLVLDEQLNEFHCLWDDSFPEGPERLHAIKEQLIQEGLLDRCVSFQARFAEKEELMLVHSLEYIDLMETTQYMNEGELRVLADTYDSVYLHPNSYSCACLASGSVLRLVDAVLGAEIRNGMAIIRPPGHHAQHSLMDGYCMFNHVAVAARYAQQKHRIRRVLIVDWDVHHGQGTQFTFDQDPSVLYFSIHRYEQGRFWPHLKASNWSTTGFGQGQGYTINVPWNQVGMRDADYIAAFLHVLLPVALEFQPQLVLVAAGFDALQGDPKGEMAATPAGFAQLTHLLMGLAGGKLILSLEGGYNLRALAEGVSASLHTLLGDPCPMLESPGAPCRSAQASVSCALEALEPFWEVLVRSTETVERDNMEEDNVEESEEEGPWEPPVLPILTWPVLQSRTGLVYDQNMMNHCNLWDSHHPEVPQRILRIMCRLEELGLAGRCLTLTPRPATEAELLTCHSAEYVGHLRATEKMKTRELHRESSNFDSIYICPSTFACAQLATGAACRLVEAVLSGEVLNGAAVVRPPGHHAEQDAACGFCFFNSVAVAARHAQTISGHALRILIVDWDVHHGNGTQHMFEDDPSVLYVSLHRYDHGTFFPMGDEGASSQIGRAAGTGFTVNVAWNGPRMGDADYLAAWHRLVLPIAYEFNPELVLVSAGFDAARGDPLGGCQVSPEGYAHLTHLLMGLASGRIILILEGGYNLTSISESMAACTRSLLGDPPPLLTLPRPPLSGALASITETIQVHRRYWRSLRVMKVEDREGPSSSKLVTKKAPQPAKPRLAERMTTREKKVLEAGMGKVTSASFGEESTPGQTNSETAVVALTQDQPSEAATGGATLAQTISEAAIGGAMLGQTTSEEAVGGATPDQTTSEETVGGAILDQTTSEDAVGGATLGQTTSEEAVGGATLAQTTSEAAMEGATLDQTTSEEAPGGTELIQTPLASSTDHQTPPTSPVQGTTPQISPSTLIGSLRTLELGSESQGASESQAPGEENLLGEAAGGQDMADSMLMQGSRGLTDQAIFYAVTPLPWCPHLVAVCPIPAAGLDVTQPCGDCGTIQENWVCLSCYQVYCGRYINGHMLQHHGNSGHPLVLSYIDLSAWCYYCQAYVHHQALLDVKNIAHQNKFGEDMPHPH

SMILES	Ratio IC50 (Homo sapiens)	CC50 [1] [µM]	Activity (U-937)	Activity (HCT-116)	IC50 [2] [µM]	IC50 [3] [nM]
O=C(NO)c1ccc(CC(=O)N2CCC(N3CC(c4ccccc4)(c4ccccc4)C3=O)CC2)cc1	86	48	Active	Active	5.1	91
O=C(NO)c1ccc(CNC(=O)N2CCC(N3C(=O)[C@H](c4ccccc4)[C@H]3c3ccccc3)CC2)cc1 (racemic)	100	101	Active	Active	6.6	21
O=C(NO)c1ccc(CNC(=O)N2CCC(N3CC(c4ccccc4)(c4ccccc4)C3=O)CC2)cc1	43	40	Active	Active	6.5	3.4
